Experimental findings from ChEMBL document CHEMBL1129597, “2-[2'-(Dimethylamino)ethyl]-1,2-dihydro- 3H-dibenz[de,h]isoquinoline-1,3-diones with substituents at positions 4, 8, 9, 10, and 11. Synthesis, antitumor activity, and quantitative structure-activity relationships” (J Med Chem, 1996) are described below.

A short description of data set [1]: (§1) Percent increase in life span when given at a dose in P388 leukemia cells of mice. It counts as functional. In a few lines:
(§2)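 P388 leukemia in mice, standard NCI protocol: 10^6 leukemia cells given ip; compound given ip in equal doses on days 1, 5 and 9. Highest dose used was 10% below the LD10 for acute toxicity in that mouse species. %ILS = 100 × (treated life span − control life span)/control life span, reported at the highest nontoxic dose.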

The species entered for the next data set is Rattus norvegicus. The data set is described as follows: Cardiotoxicity measured by the ATP/protein ratio compared with untreated controls using neonatal rat heart myocyte assay. It counts as functional. The method in brief:
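Neonatal rat heart myocytes exposed to drug for 1 h. The ATP/protein ratio was measured versus untreated control myocytes. IC50 is the concentration reducing this ratio to 50% of control.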

The species entered for data set [2] is Mus musculus. The description is as §1. Format: functional. The method in brief:
as §2

Data set [3] can be described thus: (§3) The quotient of the IC50 in the myocytes divided by the mean IC50 in the three cell lines. Format: functional. The method in brief:
(§4)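 Calculated index: the myocyte IC50 divided by the mean IC50 across three tumor lines (sensitive L1210, melanoma UACC375, ovarian OVCAR3).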

The subject of a further data set is A549. The data set is described as follows: Activity against A549 cancer cell line. It counts as functional, cell-based. The following applies: Homo sapiens.
Data set [4] deals with L1210. Description: Compound was tested for antitumor activity against Murine leukemia cell line (L1210). The note with it: Mus musculus. Format: functional, cell-based. The method in brief:
(§5)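 Murine L1210 leukemia cells, sensitive or MDR subline, in culture. Continuous drug exposure during MTT assay. Five concentrations per analogue, six determinations per concentration. The IC50 was derived.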

Data set [5] has as its system L1210. Description: Antitumor activity against sensitive L1210 murine leukemia cell lines. Format: functional, cell-based. The note with it: Mus musculus. The method in brief:
as §5

In data set [6] the test system is MCF7. Description: Antitumor activity against human mammary carcinoma mitoxantrone-resistant […] breast cell line. Format: functional, cell-based.
Data set [7] deals with MCF7. Description: Antitumor activity against human mammary carcinoma sensitive […] breast cell line. It counts as functional, cell-based.
For data set [8], the system named is OVCAR-3. Description: Compound was tested for antitumor activity against. Human ovarian (OVCAR-3) cell lines. It counts as functional, cell-based.
Data set [9] deals with WiDr. Description: Compound was tested for antitumor activity against The compound tested for activity against Human colon carcinoma, Multi Drug resistant(MDR) WiDr - cell line. It counts as functional, cell-based.
Another data set deals with UACC-375. The data set is described as follows: Antitumor activity against human melanoma UACC375 cell line. Format: functional, cell-based. The method in brief: (§6)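 Cultured human tumor cells (melanoma UACC375, ovarian OVCAR3) under continuous drug exposure. Growth was read by sulforhodamine or MTT assay. Five concentrations per analogue, six determinations per concentration. IC50 values were derived from these.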

Data set [10] relates to MCF7. Description: Compound was tested for antitumor activity against Human mammary carcinoma Doxorubicin resistant […] breast cell line. Format: functional, cell-based.
For another data set, the system named is WiDr (Homo sapiens). The data set is described as follows: Compound was tested for antitumor activity against The compound tested for activity against Human colon carcinoma sensitive WiDr cell line.
For data set [11], the system named is MCF7. Description: Compound was tested for antitumor activity against Human mammary carcinoma sensitive cell line ([…] breast). It counts as functional, cell-based.
In data set [12] the test system is OVCAR-3. The data set is described as follows: Antitumor activity against human ovarian OVCAR-3 cell lines. Format: functional, cell-based. In a few lines:
as §6

Data set [13] deals with WiDr. The data set is described as follows: Activity against human colon carcinoma multi drug resistant (MDR)-WiDr cell line. It counts as functional, cell-based.
Data set [14] concerns WiDr. Description: The compound tested for activity againstHuman colon carcinoma sensitive WiDr cell line. Format: functional, cell-based. The note with it: Homo sapiens.
For data set [15], the species on record is Mus musculus. The data set is described as follows: Percent increase in life span when given at a dose in P388 leukemia cells of mice (Positive control for compound 44). It counts as functional. The method in brief: as §2
Data set [16] is filed under the species Mus musculus. Description: Percent increase in life span when given at a dose in P388 leukemia cells of mice (Positive control for compounds 15,34 and amonafide). Format: functional. The method in brief:
as §2

The test system of data set [17] is L1210. The data set is described as follows: Compound was tested for antitumor activity against l. Sensitive leukemia cell lines (L1210). The following applies: Mus musculus. It counts as functional, cell-based. The method in brief: as §5
Data set [18] has as its system L1210. Description: Antitumor activity against murine leukemia L1210 cell line. The note with it: Mus musculus. Format: functional, cell-based. In a few lines: as §5
The test system of data set [19] is MCF7. The data set is described as follows: Antitumor activity against human mammary carcinoma doxorubicin-resistant […] breast cell line. Format: functional, cell-based.
In data set [20] the test system is WiDr. Description: Activity against human colon carcinoma sensitive WiDr cell line. It counts as functional, cell-based.
Data set [21] is described as follows: as §3. Format: ADME, cell-based. The following applies: myocytes versus three cell lines; read-out: Toxicity ratio. The method in brief: as §4
Data set [22] relates to MCF7. Description: Compound was tested for antitumor activityHuman mammary carcinoma Doxorubicin resistant […] breast cell line. Format: functional, cell-based. The following applies: Homo sapiens.
The subject of data set [23] is WiDr. The data set is described as follows: Compound was tested for antitumor activity against The compound tested for activity against Human colon carcinoma sensitive WiDr cell line. Format: functional, cell-based.

pIC50: −log10 of the molar value.

With `CC(=O)Nc1cccc2c3c4c(cccc4cc12)C(=O)N(CCN(C)C)C3=O`, in data set [1], the ILS came out at 109%.
For the compound `O=C1c2c(O)ccc(O)c2C(=O)c2c(NCCNCCO)ccc(NCCNCCO)c21` [MITOXANTRONE], the pIC50 in the data set filed under Rattus norvegicus was 5.11. Also, the ILS in the data set listed under Mus musculus [2] was found to be 200%. Further, the Toxicity ratio in [3] stood at 368.
Turning to `CN(C)CCN1C(=O)c2c(Cl)ccc3cc4ccccc4c(c23)C1=O`, the pIC50 is 7.92 with A549; 7.82 with L1210 [4]; 8.00 with L1210 [5]; 7.22 in the data set on MCF7 [6]; 7.30 with MCF7 [7]; 6.74 in the data set with OVCAR-3 [8]. For the same compound, the pIC50 is 6.05 in the data set listed under Rattus norvegicus; 6.72 with WiDr [9]; 6.48 with UACC-375; 7.07 with MCF7 [10]; 7.05 with WiDr (Homo sapiens). Moreover, the Toxicity ratio in data set [3] amounted to 5.2.
Take `Cc1ccc2cc3ccccc3c3c2c1C(=O)N(CCN(C)C)C3=O`: the pIC50 is 7.47 with A549; 7.17 in the data set on L1210 [4]; 7.27 in the data set on L1210 [5]; 6.85 in the data set on MCF7 [6]; 6.41 in the data set with MCF7 [11]; 6.91 with OVCAR-3 [12]. Besides, the pIC50 in the data set filed under Rattus norvegicus is 5.87; in the data set with WiDr [13] it was 6.92; in the data set on WiDr [14] it was 7.22; with UACC-375, 6.75; in the data set with MCF7 [10] it was 6.48. In addition, in data set [3], the Toxicity ratio amounted to 12.
`CN(C)CCN1C(=O)c2cccc3cc4ccccc4c(c23)C1=O` [AZONAFIDE]: in the data set listed under Rattus norvegicus, the pIC50 is 5.70. Further, the ILS in the data set filed under Mus musculus [2] is 79%. The Toxicity ratio in data set [3] is 44.
Regarding `COc1cccc2c1C(=O)c1c(O)c3c(c(O)c1C2=O)C[C@@](O)(C(=O)CO)C[C@@H]3O[C@H]1C[C@H](N)[C@H](O)[C@H](C)O1` [DOXORUBICIN], the figures for the ILS in the data set filed under Mus musculus [15] and in the data set filed under Mus musculus [16] were 72% and 113%, respectively. Besides, the pIC50 in the data set listed under Rattus norvegicus was 4.99.
Consider `CN(C)CCN1C(=O)c2cccc3cc4cc(O)ccc4c(c23)C1=O`, for which the pIC50 with A549 is 8.15; in the data set on L1210 [17], 8.27; in the data set with L1210 [18] it was 8.17; in the data set on MCF7 [6], 7.77; in the data set with MCF7 [19] it was 7.70; in the data set on MCF7 [7], 7.89. In addition, the pIC50 with OVCAR-3 [12] was 7.66; in the data set filed under Rattus norvegicus, 6.39; in the data set on WiDr [20] it was 7.77; with WiDr [13], 7.70; in the data set on UACC-375, 8.40. Besides, the Toxicity ratio in [3] is recorded as 40.4.
The compound `CN(C)CCN1C(=O)c2cccc3cc4ccc(NC(=O)C(C)(C)C)cc4c(c23)C1=O` displayed an ILS in data set [1] of 105%.
In the case of `CN(C)CCN1C(=O)c2cccc3cc4c(Cl)cccc4c(c23)C1=O`, the negative logarithm of the IC50 (pIC50) with A549 is 7.66; in the data set on L1210 [18] it was 7.74; in the data set on MCF7 [6] it was 7.72; in the data set on MCF7 [19] it was 7.10; with MCF7 [7], 7.22; with OVCAR-3 [12] it was 7.41. In addition, the negative-log IC50 (pIC50) was 5.99 in the data set listed under Rattus norvegicus, 7.70 in the data set on WiDr [20], 6.96 in the data set with WiDr [13] and 7.11 in the data set with UACC-375. Moreover, the selectivity ratio in data set [21] amounted to 22.8.
For `CN(C)CCN1C(=O)c2c(O)ccc3cc4ccccc4c(c23)C1=O`, the pIC50 with A549 was 6.09; with L1210 [4], 4.83; in the data set on L1210 [5] it was 5.17; in the data set on MCF7 [6], 5.82; with MCF7 [7] it was 5.92; in the data set on MCF7 [22], 5.55. Further, the pIC50 in the data set on OVCAR-3 [12] was 5.26; in the data set listed under Rattus norvegicus, under 3.87; in the data set with WiDr [20], 5.65; in the data set on WiDr [13] it was 5.33; in the data set with UACC-375 it was 5.12. In data set [3], the Toxicity ratio is over 20.
For `CCOc1ccc2cc3cccc4c3c(c2c1)C(=O)N(CCN(C)C)C4=O`, the pIC50 in the data set on A549 is 7.21; with L1210 [5], 7.60; in the data set on L1210 [18], 7.30; in the data set on MCF7 [6], 7.82; with MCF7 [19] it was 7.00; in the data set with MCF7 [7], 7.49. The pIC50 in the data set on OVCAR-3 [12] was 7.11; in the data set listed under Rattus norvegicus it was 4.95; in the data set with WiDr [23] it was 7.00; in the data set with WiDr [13], 6.92; in the data set on UACC-375, 7.11. In addition, the Toxicity ratio in data set [3] stood at 188.
For the compound `CN(C)CCN1C(=O)c2cccc3cc(N)cc(c23)C1=O` [AMONAFIDE], the pIC50 is 5.96 with A549; 5.92 in the data set with MCF7 [6]; 5.74 with MCF7 [19]; 5.96 in the data set with MCF7 [7]; 4.32 in the data set filed under Rattus norvegicus; 5.96 with WiDr [20]. This compound also showed a pIC50 in the data set on WiDr [13] of 5.66. The compound also gave an ILS in the data set listed under Mus musculus [2] of 88%. Further, in data set [3], the Toxicity ratio was found to be 30.

A word on the ILS: it is how much longer treated animals lived than controls. Read a high ILS as much gain in survival. For orientation: pIC50 means −log10 of the IC50, conventionally taken in molar units.
